Reference: ChEMBL document CHEMBL1137716, “Novel modifications in the series of O-(2-phthalimidoethyl)-N-substituted thiocarbamates and their ring-opened congeners as non-nucleoside HIV-1 reverse transcriptase inhibitors” (Eur J Med Chem, 2009)
Active and inactive are the calls of the source. The rule behind the calls is not given here.

Assays:
[1] = tested on: Human immunodeficiency virus 1; experiment: Antiviral activity against wild type HIV1 3B in human MT4 cells assessed as protection against viral induced cytopathogenicity by MTT assay; type: functional, organism-based; conditions: Human immunodeficiency virus 1, 3B
Outline: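 MT-4 cells infected with HIV-1; 50% protection from virus-induced cytopathogenicity read by MTT method; EC50 in micromolar; mean of three separate experiments, triplicate samples varying under 10%.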

[2] = tested on: Human immunodeficiency virus 1; experiment: Antiviral activity against HIV1 3B Y181C/K103N double mutant in human MT4 cells assessed as protection against viral induced cytopathogenicity by MTT assay; type: functional, organism-based
Outline: (§1)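 MT-4 cells infected with HIV-1 carrying the NNRTI-resistance mutation were assayed for protection from virus-induced cytopathogenicity, read out as cell viability by MTT. EC50 is the compound concentration giving 50% protection. Values are means of three separate experiments, with variation among triplicate samples under 10%. Efavirenz served as the reference.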

[3] = Cytotoxicity against mock-infected human MT4 cells by MTT assay; type: cell-based
Outline: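 Mock-infected MT-4 cells, tested in parallel with the antiviral assay; viability read by MTT method; CC50 is the concentration lowering viability by 50%; mean of three separate experiments, triplicate variation under 10%.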

[4] = tested on: Human immunodeficiency virus 1; experiment: Antiviral activity against HIV1 3B Y181C resistant mutant in human MT4 cells assessed as protection against viral induced cytopathogenicity by MTT assay; type: functional, organism-based; conditions: Human immunodeficiency virus 1, 3B; outline: as §1
[5] = Selectivity index, ratio of CC50 for human MT4 cells to EC50 for HIV1 3B; type: toxicity, cell-based; conditions: read-out: Ratio CC50/EC50
Outline: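 Ratio of CC50 in mock-infected MT-4 cells to EC50 for protection from HIV-1 cytopathogenicity, both read by MTT method.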

[6] = tested on: Human immunodeficiency virus 1; experiment: Antiviral activity against HIV1 3B K103R resistant mutant in human MT4 cells assessed as protection against viral induced cytopathogenicity by MTT assay; conditions: Human immunodeficiency virus 1, 3B

Row | Compound | EC50 [1] | Activity [2] | CC50 [3] | EC50 [4] | selectivity ratio [5] | EC50 [6]
1 | Cc1ccc(NC(=S)OC[C@@H](C)N2C(=O)c3ccccc3C2=O)cc1 | 0.07 µM | inactive | 76 µM | 9 µM | 1090 | 
2 | O=C1c2ccccc2C(=O)N1CCOC(=S)Nc1ccc(Cl)c([N+](=O)[O-])c1 | 0.05 µM | inactive | > 100 µM | 2.8 µM | > 2000 | 
3 | Cc1ccc2c(c1)C(=O)N(C(C)COC(=S)Nc1ccc(Cl)cc1)C2=O (racemic) | 0.06 µM | inactive | 34 µM | 4 µM | 567 | 
4 | O=C1Nc2ccc(Cl)cc2[C@@](C#CC2CC2)(C(F)(F)F)O1 [EFAVIRENZ] |  |  |  | 0.02 µM |  | 
5 | COc1ccc(NC(=S)OCCN2C(=O)c3ccc(C)cc3C2=O)cc1 | 0.03 µM | inactive | > 100 µM | 44 µM | > 3330 | 
6 | CCc1ccc(NC(=S)OCCN2C(=O)c3ccc(C)cc3C2=O)cc1 | 0.02 µM | inactive | 43 µM | 16 µM | 2150 | 
7 | Cc1ccc2c(c1)C(=O)N(CCOC(=S)Nc1ccc(C#N)cc1)C2=O | 0.01 µM | inactive | 57 µM | 4.5 µM | 5700 | 
8 | Cc1ccc(NC(=S)OCC(C)N2C(=O)c3ccc(C)cc3C2=O)cc1 (racemic) | 0.1 µM | inactive | 41 µM | 12 µM | 410 | 
9 | O=C(O)c1ccccc1C(=O)NCCOC(=S)Nc1ccc(F)cc1F | 3.8 µM | inactive | > 100 µM |  | > 26.3 | 
10 | O=C(O)c1ccccc1C(=O)NCCOC(=S)Nc1cc(F)cc(F)c1 | 62 µM | inactive | > 100 µM |  | > 1.6 | 
11 | O=C(O)c1ccccc1C(=O)NCCOC(=S)Nc1ccc(Cl)c(Cl)c1Cl | 44 µM | inactive | > 100 µM |  | > 2.3 | 
12 | COc1ccc(CCNC(=S)OCCN2C(=O)c3ccccc3C2=O)cc1OC | 8 µM | inactive | > 100 µM |  | > 12.5 | 
13 | Cc1ccc(NC(=S)OC[C@H](C)NC(=O)c2ccccc2C(=O)O)cc1 | 13.8 µM | inactive | > 100 µM |  | > 7.2 | 
14 | O=C(O)c1ccccc1C(=O)NCCOC(=S)Nc1c(F)cccc1F | 45 µM | inactive | > 100 µM |  | > 2.2 | 
15 | Cc1ccc2c(c1)C(=O)N(CCOC(=S)Nc1ccc(F)cc1)C2=O | 0.03 µM | inactive | 100 µM | 68 µM | 3330 | 
16 | Cc1cc(Br)cc(C)c1NC(=S)OCCN1C(=O)c2ccccc2C1=O | 9 µM | inactive | > 100 µM |  | > 11.1 | 
17 | C[C@H](COC(=S)Nc1ccc(Cl)cc1)NC(=O)c1ccccc1C(=O)O | 0.3 µM | inactive | > 100 µM | 18 µM | > 333 | 
18 | C[C@H](COC(=S)Nc1ccc(Cl)cc1)N1C(=O)c2ccccc2C1=O | 0.01 µM | inactive | 48 µM | 1.3 µM | 4800 | 4.8 µM
19 | Cc1ccc(NC(=S)OCCN2C(=O)c3ccc(C)cc3C2=O)cc1 | 0.02 µM | inactive | 69 µM |  | 3450 | 
20 | Cc1ccc2c(c1)C(=O)N(CCOC(=S)Nc1ccc(Cl)c([N+](=O)[O-])c1)C2=O | 0.05 µM | inactive | > 100 µM | 30 µM | > 2000 | 
21 | Cc1ccc2c(c1)C(=O)N(CCOC(=S)Nc1ccc(C)c(Cl)c1)C2=O | 0.4 µM | inactive | 66 µM |  | 165 | 
22 | Cc1ccc2c(c1)C(=O)N(CCOC(=S)Nc1ccc(I)cc1)C2=O | 0.01 µM | inactive | 89 µM | 9 µM | 8900 | 
23 | CC(C)(C)c1ccc2c(c1)C(=O)N(CCOC(=S)Nc1ccc(Cl)cc1)C2=O | 1.2 µM | inactive | 55 µM |  | 45.8 | 
24 | O=C1c2ccccc2C(=O)N1CCOC(=S)Nc1ccc(F)cc1F | 0.5 µM | inactive | > 100 µM |  | > 200 | 
25 | S=C(NCCc1ccccn1)Nc1ccc(Br)cn1 [TROVIRDINE] | 0.02 µM |  |  | 15 µM | 3000 | 
